Key:
[1] = molecular target: T1, Estrogen receptor (Homo sapiens) (UniProt P03372); test: Displacement of [3H]E2 from human recombinant ERalpha at 3 nM after 16 to 20 hrs by cell-free assay
T1 sequence (whole entry): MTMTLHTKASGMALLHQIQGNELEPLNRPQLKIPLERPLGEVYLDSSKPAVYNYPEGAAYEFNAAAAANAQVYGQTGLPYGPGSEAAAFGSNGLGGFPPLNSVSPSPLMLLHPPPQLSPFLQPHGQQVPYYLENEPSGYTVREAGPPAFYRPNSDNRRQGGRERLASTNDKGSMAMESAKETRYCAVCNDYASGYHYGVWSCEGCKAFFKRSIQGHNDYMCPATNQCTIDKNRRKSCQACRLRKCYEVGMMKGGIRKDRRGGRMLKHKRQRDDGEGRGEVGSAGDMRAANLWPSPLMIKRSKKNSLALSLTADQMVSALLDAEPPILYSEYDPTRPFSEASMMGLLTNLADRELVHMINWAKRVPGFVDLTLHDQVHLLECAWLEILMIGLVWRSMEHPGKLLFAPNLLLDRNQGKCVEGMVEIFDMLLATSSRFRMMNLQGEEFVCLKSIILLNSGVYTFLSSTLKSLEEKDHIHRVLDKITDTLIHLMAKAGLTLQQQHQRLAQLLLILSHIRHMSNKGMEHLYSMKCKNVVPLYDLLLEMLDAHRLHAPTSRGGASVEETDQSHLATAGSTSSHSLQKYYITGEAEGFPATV
How it was run: (§1)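 Recombinant human ERα (1 nM, [3H]-E2 3 nM) or ERβ (4 nM, [3H]-E2 10 nM) incubated with test compound, 5% DMSO final, for 16–20 h at 4 °C. Nonspecific binding set with 100-fold unlabeled E2. Complexes bound to hydroxyapatite, washed three times, counted by liquid scintillation. Compounds tested at 1000-fold the [3H]-E2 level (3 µM ERα, 10 µM ERβ). Below 50% displacement classed RBA <0.1%.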

[2] = molecular target: Estrogen receptor beta (Homo sapiens) (UniProt Q92731); test: Displacement of [3H]E2 from human recombinant ERbeta at 10 nM after 16 to 20 hrs by cell-free assay; how it was run: as §1
[3] = molecular target: T2, 17-beta-hydroxysteroid dehydrogenase type 1 (Homo sapiens, UniProt P14061); test: Displacement of [3H]E1 from human placental cytosolic17beta-HSD1 after 10 mins by cell-free assay
T2 sequence (P14061 whole entry): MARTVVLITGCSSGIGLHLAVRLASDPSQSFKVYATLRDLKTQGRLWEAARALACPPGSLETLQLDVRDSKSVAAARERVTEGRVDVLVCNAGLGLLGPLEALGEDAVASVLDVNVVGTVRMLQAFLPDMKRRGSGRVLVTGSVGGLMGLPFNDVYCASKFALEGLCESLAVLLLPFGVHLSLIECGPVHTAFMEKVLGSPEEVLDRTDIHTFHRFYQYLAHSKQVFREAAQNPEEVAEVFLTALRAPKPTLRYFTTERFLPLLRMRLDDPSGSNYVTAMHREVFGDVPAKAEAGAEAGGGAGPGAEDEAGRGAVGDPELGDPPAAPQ
How it was run: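 Cytosolic 17β-HSD1 from human placenta, ammonium sulfate precipitated. Enzyme incubated with NADH 500 µM, test compound and unlabeled plus [3H]-E1 (final 500 nM) for 10 min at 37 °C. Reaction stopped with HgCl2 and extracted with ether. E1/E2 separated by C18 RP HPLC (acetonitrile/water 45:55) with radioflow detection. Activity taken as % conversion. Percent inhibition read at 1 µM.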

[4] = species on record: Homo sapiens; test: Selectivity factor, ratio of IC50 for human placental cytosolic17beta-HSD1 to IC50 for human placental microsomal 17beta-HSD2
[5] = molecular target: T3, 17-beta-hydroxysteroid dehydrogenase type 2 (Homo sapiens, UniProt P37059); test: Displacement of [3H]E2 from human placental microsomal 17beta-HSD2 after 20 mins by cell-free assay
T3 sequence (P37059 whole entry): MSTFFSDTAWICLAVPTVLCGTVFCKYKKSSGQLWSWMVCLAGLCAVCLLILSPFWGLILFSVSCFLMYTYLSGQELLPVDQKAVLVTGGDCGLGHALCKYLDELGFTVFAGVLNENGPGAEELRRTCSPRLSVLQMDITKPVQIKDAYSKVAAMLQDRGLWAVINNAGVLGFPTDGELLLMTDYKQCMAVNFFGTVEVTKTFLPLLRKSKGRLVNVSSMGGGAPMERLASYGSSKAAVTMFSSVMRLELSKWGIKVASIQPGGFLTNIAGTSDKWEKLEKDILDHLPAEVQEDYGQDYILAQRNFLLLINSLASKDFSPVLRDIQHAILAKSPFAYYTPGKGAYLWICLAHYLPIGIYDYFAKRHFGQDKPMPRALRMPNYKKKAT
How it was run: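 Microsomal 17β-HSD2 from human placenta, 150,000 g pellet. Started with unlabeled plus [3H]-E2 (final 500 nM), stopped after 20 min with HgCl2, ether-extracted. E1/E2 resolved by radio-HPLC, giving % conversion. Inhibition read at 1 µM.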

[6] = Drug metabolism in human liver microsome S9 fraction assessed as acid metabolite formation by LC-MS/MS analysis; type: ADME; settings: microsomes
[7] = Drug metabolism in human liver microsome S9 fraction assessed as didemethylation metabolite formation by LC-MS/MS analysis; type: ADME; settings: microsomes
[8] = Drug metabolism in human liver microsome S9 fraction assessed as di-hydroxylation metabolite formation by LC-MS/MS analysis; type: ADME; settings: microsomes
[9] = Half-life in human liver microsome S9 fraction at 1 uM up to 60 mins by LC-MS/MS analysis; type: ADME, microsomes
How it was run: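 Sampled at 0, 5, 15 and 60 min and quenched with 2 volumes cold acetonitrile containing internal standard. Remaining parent quantified by LC-MS/MS to give t1/2.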

[10] = Drug metabolism in human liver microsome S9 fraction assessed as demethylation/hydroxylation metabolite formation by LC-MS/MS analysis; type: ADME; settings: microsomes
[11] = Drug metabolism in human liver microsome S9 fraction treated with N-Methyl-N,5-bis(3-methylphenyl)thiophene-2-carboxamide by LC-MS/MS analysis; type: ADME; settings: microsomes
[12] = Half-life in human liver microsome S9 fraction at 3 uM up to 45 mins by LC-MS/MS analysis; type: ADME, microsomes

Estrogen receptor beta (Homo sapiens), sequence (Q92731 whole entry): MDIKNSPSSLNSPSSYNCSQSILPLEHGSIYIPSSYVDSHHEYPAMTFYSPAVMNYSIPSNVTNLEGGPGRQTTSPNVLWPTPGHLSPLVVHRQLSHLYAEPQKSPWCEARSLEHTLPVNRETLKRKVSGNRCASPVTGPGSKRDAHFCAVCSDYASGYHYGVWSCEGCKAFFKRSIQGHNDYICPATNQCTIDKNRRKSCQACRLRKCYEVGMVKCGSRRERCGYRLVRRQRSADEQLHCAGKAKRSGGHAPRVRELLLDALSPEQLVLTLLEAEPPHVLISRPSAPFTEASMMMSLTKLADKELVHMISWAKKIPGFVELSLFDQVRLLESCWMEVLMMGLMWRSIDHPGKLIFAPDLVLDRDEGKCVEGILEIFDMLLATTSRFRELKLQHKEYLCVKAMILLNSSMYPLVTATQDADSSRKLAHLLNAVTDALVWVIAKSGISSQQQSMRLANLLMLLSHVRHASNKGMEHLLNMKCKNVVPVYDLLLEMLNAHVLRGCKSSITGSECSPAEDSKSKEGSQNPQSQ

SMILES: Cc1ccc(N(C)C(=O)c2ccc(-c3ccc(C)c(C)c3)s2)cc1
- inhibition [1]: 5%
- inhibition [2]: 4%

SMILES: Cc1cccc(-c2ccc(C(=O)N(C)c3cccc(Cl)c3)s2)c1
- IC50 [3]: 9410 nM
- Ratio IC50 [4]: 29
- inhibition [1]: 16%
- inhibition [2]: 11%
- IC50 [5]: 327 nM

SMILES: COc1cccc(N(C)C(=O)c2ccc(-c3cccc(C)c3)s2)c1
- Drug metabolism [6]: metabolite_notdetected
- Drug metabolism [7]: metabolite_notdetected
- Drug metabolism [8]: metabolite_notdetected

SMILES: Cc1cccc(-c2ccc(C(=O)N(C)c3cccc(C)c3)cc2)c1
- inhibition [1]: 8%
- inhibition [2]: 11%

SMILES: COc1cc(-c2cccc(C)c2)sc1C(=O)N(C)c1cccc(C)c1
- IC50 [3]: 16700 nM
- Ratio IC50 [4]: 132
- IC50 [5]: 127 nM

SMILES: Cc1ccc(-c2ccc(C(=O)N(C)c3ccccc3C)s2)cc1
- IC50 [3]: 698 nM
- Ratio IC50 [4]: 3
- IC50 [5]: 225 nM
- half-life at 1 µM [9]: 22 min

SMILES: Cc1cccc(-c2cnc(C(=O)N(C)c3cccc(C)c3)s2)c1
- IC50 [3]: 25300 nM
- Ratio IC50 [4]: 51
- inhibition [1]: 9%
- inhibition [2]: 0%
- IC50 [5]: 499 nM
- half-life at 1 µM [9]: 5 min

SMILES: COc1cccc(N(C)C(=O)c2ccc(-c3cccc(OC)c3F)s2)c1
- half-life at 1 µM [9]: 12 min

SMILES: COc1cccc(-c2ccc(C(=O)N(C)c3cccc(OC)c3)s2)c1
- Drug metabolism [6]: metabolite_notdetected
- Drug metabolism [10]: metabolite_notdetected

SMILES: Cc1cccc(-c2ccc(C(=O)N(C)c3cccc(C)c3)s2)c1
- inhibition [1]: 12%
- inhibition [2]: 21%
- Drug metabolism [7]: metabolite_notdetected

SMILES: Cc1cccc(N(C)C(=O)c2ccc(-c3cccc(CO)c3)s2)c1
- Drug metabolism [11]: metabolite_notdetected

SMILES: Cc1ccc(-c2ccc(C(=O)N(C)c3cccc(C)c3)s2)cc1
- inhibition [1]: 11%
- inhibition [2]: 34%

SMILES: COc1cccc(N(C)C(=O)c2ccc(-c3cccc(N(C)C)c3)s2)c1
- half-life at 3 µM [12]: 29 min
